Test results from ChEMBL document CHEMBL3576829, “Design, synthesis and evaluation of scutellarein-O-alkylamines as multifunctional agents for the treatment of Alzheimer's disease” (Eur J Med Chem, 2015).

Columns and labels:
[1] = biological target: T1, Acetylcholinesterase (Rattus norvegicus, UniProt P37136); assay: Inhibition of AChE in rat cortex using acetylthiocholine iodide as substrate after 15 mins by Ellman's method
T1 sequence (P37136 whole entry): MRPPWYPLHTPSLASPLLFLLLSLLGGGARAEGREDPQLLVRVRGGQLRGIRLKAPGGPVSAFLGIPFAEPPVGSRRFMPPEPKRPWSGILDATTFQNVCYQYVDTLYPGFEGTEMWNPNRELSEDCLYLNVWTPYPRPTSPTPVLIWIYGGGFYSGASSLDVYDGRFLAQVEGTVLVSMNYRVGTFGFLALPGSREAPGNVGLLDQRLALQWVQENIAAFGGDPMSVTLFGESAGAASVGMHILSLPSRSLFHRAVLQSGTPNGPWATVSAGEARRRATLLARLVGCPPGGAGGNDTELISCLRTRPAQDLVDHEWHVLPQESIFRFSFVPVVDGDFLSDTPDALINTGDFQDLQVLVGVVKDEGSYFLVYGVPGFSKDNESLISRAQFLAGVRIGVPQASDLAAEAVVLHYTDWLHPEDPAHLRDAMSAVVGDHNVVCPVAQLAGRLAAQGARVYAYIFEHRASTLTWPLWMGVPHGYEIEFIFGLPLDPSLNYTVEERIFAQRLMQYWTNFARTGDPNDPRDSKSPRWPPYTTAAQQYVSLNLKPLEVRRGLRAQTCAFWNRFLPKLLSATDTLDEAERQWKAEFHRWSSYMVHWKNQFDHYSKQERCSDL

[2] = biological target: Acetylcholinesterase (Electrophorus electricus, UniProt O42275); assay: Inhibition of electric eel AChE using acetylthiocholine iodide as substrate after 15 mins by Ellman's method
[3] = Inhibition of BuChE in rat serum using butyrylthiocholine iodide as substrate after 15 mins by Ellman's method; details: 0.25 h
How it was run: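 Rat serum (25%, 10 µL) in 100 µL with 1 mmol/L butyrylthiocholine iodide stock, pH 7.4 phosphate buffer and graded inhibitor levels, 37°C for 15 min; DTNB (0.2%) then added and absorbance read at 405 nm.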

[4] = species: Rattus norvegicus; assay: Selectivity index, ratio of IC50 for rat serum BuChE to IC50 for rat cortex AChE

Acetylcholinesterase (Electrophorus electricus, UniProt O42275), sequence (O42275 whole entry): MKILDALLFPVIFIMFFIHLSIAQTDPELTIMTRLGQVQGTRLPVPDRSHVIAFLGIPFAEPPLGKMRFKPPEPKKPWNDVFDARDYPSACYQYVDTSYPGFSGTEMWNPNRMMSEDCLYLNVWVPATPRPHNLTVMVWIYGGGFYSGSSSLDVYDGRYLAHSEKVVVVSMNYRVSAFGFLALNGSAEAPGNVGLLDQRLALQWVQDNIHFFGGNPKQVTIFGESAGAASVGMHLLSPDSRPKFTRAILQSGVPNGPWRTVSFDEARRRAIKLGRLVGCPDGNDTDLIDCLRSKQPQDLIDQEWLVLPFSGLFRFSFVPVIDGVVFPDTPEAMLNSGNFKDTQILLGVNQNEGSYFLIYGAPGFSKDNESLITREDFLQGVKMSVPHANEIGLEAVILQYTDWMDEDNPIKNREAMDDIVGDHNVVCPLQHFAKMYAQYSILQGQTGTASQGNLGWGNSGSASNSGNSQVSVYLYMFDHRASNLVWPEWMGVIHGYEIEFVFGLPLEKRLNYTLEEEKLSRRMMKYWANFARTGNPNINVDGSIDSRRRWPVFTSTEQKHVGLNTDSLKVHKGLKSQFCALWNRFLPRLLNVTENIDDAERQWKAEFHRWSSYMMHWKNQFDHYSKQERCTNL

Structure (SMILES) | IC50 [1] [µM] | IC50 [2] [µM] | IC50 [3] [µM] | Ratio IC50 [4]
COc1ccccc1CN(C)CCCOc1cccc(-c2cc(=O)c3c(O)c(OC)c(OC)cc3o2)c1 | 8.1 | 28.6 | 354 | 43.7
COc1cc2oc(-c3cccc(OCCCN4CCN(Cc5ccccc5)CC4)c3)cc(=O)c2c(OC)c1OC | 3.12 | 1.59 | 149 | 47.7
COc1cc2oc(-c3cccc(OCCCN(C)Cc4ccccc4)c3)cc(=O)c2c(OC)c1OC | 5.17 | 25 | 117 | 22.7
COc1cc2oc(-c3cccc(OCCCCCCN4CCN(Cc5ccccc5)CC4)c3)cc(=O)c2c(OC)c1OC | 7.33 | 21.4 | > 500 | > 68.2
CCN(CCCCCCOc1cccc(-c2cc(=O)c3c(OC)c(OC)c(OC)cc3o2)c1)Cc1ccccc1 | 2.03 | 12.2 | 52.1 | 25.7
COc1ccccc1CN(C)CCCCCCOc1cccc(-c2cc(=O)c3c(OC)c(OC)c(OC)cc3o2)c1 | 0.96 | 4.5 | 60.7 | 63.2
COc1ccccc1CN(C)CCCCCCOc1ccc(-c2cc(=O)c3c(OC)c(OC)c(OC)cc3o2)cc1 | 0.45 | 2.23 | 96.1 | 214
COc1cc2oc(-c3cccc(OCCCCN4CCN(C)CC4)c3)cc(=O)c2c(OC)c1OC | 0.25 | 1.15 | > 500 | > 2000
CCN(CCCCCCOc1ccc(-c2cc(=O)c3c(OC)c(OC)c(OC)cc3o2)cc1)Cc1ccccc1 | 0.34 | 2.83 | > 500 | > 1470
COc1cc2oc(-c3ccc(OCCCCCCN4CCN(Cc5ccccc5)CC4)cc3)cc(=O)c2c(OC)c1OC | 8.07 | 26.5 | > 500 | > 62
COc1cc2oc(-c3cccc(OCCCCCCN(C)Cc4ccccc4)c3)cc(=O)c2c(OC)c1OC | 2.13 | 6.13 | 78.7 | 36.9
CCN(CCCOc1cccc(-c2cc(=O)c3c(OC)c(OC)c(OC)cc3o2)c1)Cc1ccccc1 | 5.4 | 20.4 | 101 | 18.7
COc1cc2oc(-c3ccc(OCCCN4CCN(C)CC4)cc3)cc(=O)c2c(OC)c1OC | 8.3 | 34.7 | > 500 | > 60.2
COc1cc2oc(-c3cccc(OCCN4CCN(Cc5ccccc5)CC4)c3)cc(=O)c2c(OC)c1OC | 1.18 | 2.91 | > 500 | > 424
COc1cc2oc(-c3cccc(OCCCCN(C)Cc4ccccc4)c3)cc(=O)c2c(OC)c1OC | 4.53 | 18.4 | 90.7 | 20
CCN(CCCOc1ccc(-c2cc(=O)c3c(OC)c(OC)c(OC)cc3o2)cc1)Cc1ccccc1 | 2.04 | 7.3 | 81.3 | 39.9
CCN(CCCOc1cccc(-c2cc(=O)c3c(OC)c(OC)c(OC)cc3o2)c1)Cc1ccccc1OC | 0.33 | 1.78 | 77.2 | 234
COc1ccccc1CN(C)CCCCOc1ccc(-c2cc(=O)c3c(O)c(OC)c(OC)cc3o2)cc1 | 3.43 | 14.4 | > 500 | > 146
CCN(CCCCOc1cccc(-c2cc(=O)c3c(OC)c(OC)c(OC)cc3o2)c1)Cc1ccccc1OC | 0.8 | 2.37 | 78.3 | 97.9
CCN(CCCCOc1cccc(-c2cc(=O)c3c(OC)c(OC)c(OC)cc3o2)c1)Cc1ccccc1 | 2.35 | 8.3 | 63.4 | 27

Structure (SMILES) | IC50 [1] [µM] | IC50 [2] [µM] | IC50 [3] [µM] | Ratio IC50 [4]
COc1ccccc1CN(C)CCCCOc1cccc(-c2cc(=O)c3c(O)c(OC)c(OC)cc3o2)c1 | 7.73 | 31 | > 500 | > 64.7
COc1ccccc1CN(C)CCCCOc1cccc(-c2cc(=O)c3c(OC)c(OC)c(OC)cc3o2)c1 | 2.61 | 12.2 | 85 | 32.6
COc1ccccc1CN(C)CCCOc1ccc(-c2cc(=O)c3c(O)c(OC)c(OC)cc3o2)cc1 | 5 | 31.1 | > 500 | > 100
COc1cc2oc(-c3ccc(OCCCCN4CCN(Cc5ccccc5)CC4)cc3)cc(=O)c2c(OC)c1OC | 2.56 | 8.53 | 131 | 51.1
CCN(CCCOc1cccc(-c2cc(=O)c3c(O)c(OC)c(OC)cc3o2)c1)Cc1ccccc1OC | 1.58 | 4.5 | 240 | 152
COc1ccccc1CN(C)CCCOc1cccc(-c2cc(=O)c3c(OC)c(OC)c(OC)cc3o2)c1 | 0.38 | 1.59 | 75.4 | 198
COc1ccccc1CN(C)CCCCCCOc1ccc(-c2cc(=O)c3c(O)c(OC)c(OC)cc3o2)cc1 | 5.07 | 22.6 | > 500 | > 98.6
CCN(CCCCOc1cccc(-c2cc(=O)c3c(O)c(OC)c(OC)cc3o2)c1)Cc1ccccc1OC | 2.4 | 7.97 | > 500 | > 208
COc1cc2oc(-c3cccc(OCCCCN4CCN(Cc5ccccc5)CC4)c3)cc(=O)c2c(OC)c1OC | 4.03 | 25.3 | 109 | 27
COc1cc2oc(-c3ccc(OCCCCN4CCN(C)CC4)cc3)cc(=O)c2c(OC)c1OC | 1.07 | 5.27 | 146 | 136
CCN(CCOc1cccc(-c2cc(=O)c3c(OC)c(OC)c(OC)cc3o2)c1)Cc1ccccc1 | 3.37 | 3.8 | 79.6 | 23.6
COc1cc2oc(-c3ccc(OCCCCCCN(C)Cc4ccccc4)cc3)cc(=O)c2c(OC)c1OC | 0.99 | 5.4 | 84.6 | 85.5
CCN(CCCCCCOc1cccc(-c2cc(=O)c3c(OC)c(OC)c(OC)cc3o2)c1)Cc1ccccc1OC | 0.22 | 1.3 | 41.6 | 189
O=c1cc(-c2ccc(O)cc2)oc2cc(O)c(O)c(O)c12 [SCUTELLAREIN] | > 500 | – | > 500 | –
COc1cc2oc(-c3ccc(OCCCN(C)Cc4ccccc4)cc3)cc(=O)c2c(OC)c1OC | 2.62 | 11.5 | 136 | 51.8
COc1cc2oc(-c3cccc(OCCN(C)Cc4ccccc4)c3)cc(=O)c2c(OC)c1OC | 9.2 | 35.7 | 87.9 | 9.6
COc1ccccc1CN(C)CCCCCCOc1cccc(-c2cc(=O)c3c(O)c(OC)c(OC)cc3o2)c1 | 1.59 | 5.8 | 404 | 254
COc1cc2oc(-c3cccc(OCCN4CCN(C)CC4)c3)cc(=O)c2c(OC)c1OC | 8.2 | 22.5 | > 500 | > 61
COc1cc2oc(-c3ccc(OCCCN4CCN(Cc5ccccc5)CC4)cc3)cc(=O)c2c(OC)c1OC | 1.8 | 8.7 | > 500 | > 278
